PMC7707623 (Journal of Medicinal Chemistry, 2020)

Tests used:
[1] = tested on: three independent murine SCLC (mSCLC) cell lines; assay: Cytotoxicity against three murine SCLC cell lines; assay type: cell-based; details: Mus musculus, read-out: average EC50
Outline: (§1)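 Murine SCLC cells were allowed to attach overnight, then given test compound as a 10-point log-dilution series. Viability was read by CellTiter-Glo luminescence at 72 h, with the reagent diluted 1:1 in PBS/1% Triton-X. Signals were normalized to DMSO-treated cells and IC50 values came from curve fitting (n = 2 technical replicates). Fold values are ratios of these IC50s.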

[2] = tested on: human SCLC cell lines, H889, H2107, and H128; assay: Dose response against human SCLC cell lines; assay type: cell-based
yeast cells (Sec14) = details: through inhibition of Sec14; cited from earlier work
[3] = tested on: murine SCLC cell line 319N1; assay: Cytotoxicity assay; assay type: cell-based, mouse
Outline: as §1

[4] = tested on: 319N1-M2KO resistant clones A–E; assay: Cytotoxicity against sulfonamide 27-resistant clones; assay type: cell-based, mouse; details: for IC50 fold change, resistant clones versus parental: all five clones A–E
[5] = target: T1, p50 (β-tubulin) in 518T2 murine SCLC cells (Mus musculus, UniProt P99024); assay type: binding; details: 50 nM to 50 μM, 1.5 h, Alexa Fluor 532 azide
Outline: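 518T2 cells were plated at 1 million per well in DMEM with 5% FBS. Next day the alkyne probe in DMSO was added at 50 nM to 50 μM for 1.5 h at 37 °C, 5% CO2. Cells were PBS-washed and lysed in 1% SDS buffer (50 mM HEPES pH 7.4, 10 mM KCl, 2 mM MgCl2, benzonase). Lysates were copper-clicked to 25 μM Alexa Fluor 532 azide, run on SDS-PAGE and imaged by in-gel fluorescence.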

bovine brain tubulin = assay: Microtubule dynamics assay, brain tubulin; assay type: biochemical
[6] = target: human recombinant β3 tubulin (Homo sapiens, UniProt Q13509); assay: Microtubule dynamics assay, recombinant β3 tubulin; assay type: biochemical
Outline: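 Human αβ-tubulin (TUBA1B with TUBB3, C-terminal His-tag removed by TEV) was expressed in Tni insect cells and purified by Ni-affinity and anion exchange. Compound was added at 1, 5 or 10 μM versus DMSO; kymograph growth rates were taken from 71–119 microtubules over two trials.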

[7] = target: T1, p50 (β-tubulin) in 518T2 murine SCLC cells; assay: Cell-based competition with alkyne probe 24; assay type: binding; details: probe 24 at 5 μM, pre-treatment with increasing concentrations
518T2 cells = assay: Cell cycle analysis by flow cytometry; assay type: cell-based, mouse; details: 300 nM, 24 h
518T2-Tubb5^T238A cells = assay: Dose response in Tubb5 T238A edited cells; assay type: cell-based, mouse; details: 518T2-Tubb5^T238A versus 518T2

For `O=C(c1ccc(Cl)c([N+](=O)[O-])c1)N1CCN(c2ccccc2)CC1` [Compound 1], the EC50 [1] is given as 3210 ± 600 nM, the “sensitivity of human SCLC cell lines” value [2] is given as “exhibited sensitivity” and the “toxicity to yeast cells” value (yeast cells (Sec14)) is given as “toxic to yeast cells”.
With `O=C(c1ccc(Cl)c([N+](=O)[O-])c1)N1CCN(c2ccccc2Cl)CC1` [Compound 2, (4-Chloro-3-nitrophenyl)(4-(2-chlorophenyl)piperazin-1-yl)methanone] the “antiproliferative activity in words” value ([3]; 319N1) was “slightly improved potency”.
For `COc1cccc(N2CCN(C(=O)c3ccc(Cl)c([N+](=O)[O-])c3)CC2)c1` [Compound 3, (4-Chloro-3-nitrophenyl)(4-(3-methoxyphenyl)piperazin-1-yl)methanone], the “fold more potent than benzamide 1” value ([3]; 319N1) was roughly 3 fold.
With `Cc1cccc(N2CCN(C(=O)c3ccc(Cl)c([N+](=O)[O-])c3)CC2)c1` [Compound 4, (4-Chloro-3-nitrophenyl)(4-(m-tolyl)piperazin-1-yl)methanone] the “fold more potent than benzamide 1” value ([3]; 319N1) was roughly 3 fold.
For `Cc1ccc(Cl)cc1N1CCN(C(=O)c2ccc(Cl)c([N+](=O)[O-])c2)CC1` [Compound 10, (4-(5-Chloro-2-methylphenyl)piperazin-1-yl)(4-chloro-3-nitrophenyl)methanone], the EC50 ([3]; Mus musculus, 319N1) was 182 nM and the “IC50 fold change, resistant clones versus parental” value [4] was greater than 2.5 fold.
For `O=C(c1ccc(Cl)c([N+](=O)[O-])c1)N1CCN(c2ccccc2F)CC1` [Compound 12], the “fold less active than parent benzamide 1” value ([3]; 319N1) was 2 fold.
In the case of `Cc1ccc(Cl)cc1N1CCN(C(=O)c2ccc(F)c([N+](=O)[O-])c2)CC1` [Compound 20, (4-(5-Chloro-2-methylphenyl)piperazin-1-yl)(4-fluoro-3-nitrophenyl)methanone], the EC50 ([3]; Mus musculus, 319N1) is reported as 818 nM.
Molecule `Cc1ccc(Cl)cc1N1CCN(C(=O)c2ccc(I)c([N+](=O)[O-])c2)CC1` [Compound 22, (4-(5-Chloro-2-methylphenyl)piperazin-1-yl)(4-iodo-3-nitrophenyl)methanone] has an EC50 ([3]; Mus musculus, 319N1) of 51 nM.
Work on `Cc1ccc(Cl)cc1N1CCN(C(=O)c2ccc(OC(F)(F)F)c([N+](=O)[O-])c2)CC1` [Compound 23, (4-(5-Chloro-2-methylphenyl)piperazin-1-yl)(3-nitro-4-(trifluoromethoxy)phenyl)methan-one] yielded an EC50 ([3]; Mus musculus, 319N1) of 20 nM.
In the case of `C#CCOc1cccc(N2CCN(C(=O)c3ccc(Cl)c([N+](=O)[O-])c3)CC2)c1` [Compound 24, (4-Chloro-3-nitrophenyl)(4-(3-(prop-2-yn-1-yloxy)phenyl)piperazin-1-yl)methanone], the “covalent modification of 50 kDa protein (p50), in-gel fluorescence” value [5] is reported as “covalently modified”.
For `C#CCOc1cccc(N2CCN(C(=O)c3ccc(C)c([N+](=O)[O-])c3)CC2)c1` [Compound 25, (4-Methyl-3-nitrophenyl)(4-(3-(prop-2-yn-1-yloxy)phenyl)piperazin-1-yl)methanone], the “fold less active compared to 24” value ([3]; 319N1) was 10 fold and the “covalent modification of 50 kDa protein (p50), in-gel fluorescence” value [5] was “not observed”.
With `COc1cc(OC)cc(N2CCN(C(=O)c3ccc(C=O)c([N+](=O)[O-])c3)CC2)c1` [Compound 26, 4-(4-(3,5-Dimethoxyphenyl)piperazine-1-carbonyl)-2-nitrobenzaldehyde] the EC50 ([3]; Mus musculus, 319N1) was 127 nM, the “effect on growth of microtubules of bovine brain tubulin, in words” value (bovine brain tubulin; 0.5 μM (SI Figure 5C)) was “potently reduced the growth” and the “effect on dynamics of β3 tubulin microtubules, in words” value ([6]; 1, 5 and 10 μM) was “dose-dependently altered the dynamics”.
For `COC(=O)c1c(C)oc2ccc(NS(=O)(=O)c3ccc(Cl)c([N+](=O)[O-])c3)cc12` [Compound 27], the “competition with probe 24 for p50, in words” value [7] was “displaced probe 24 from p50 in a dose-responsive manner” and the “IC50 fold change, resistant clones versus parental” value [4] was greater than 2 fold.
With `O=C(c1ccc(Cl)cc1)N1CCN(c2ccccc2)CC1` [Compound 28] the “antiproliferative activity in words” value ([3]; 319N1) was “complete eradication of antiproliferative activity”.
With `O=C(c1cccc([N+](=O)[O-])c1)N1CCN(c2ccccc2)CC1` [Compound 29] the “antiproliferative activity in words” value ([3]; 319N1) was “complete eradication of antiproliferative activity”.
In the case of `COc1cc2c(c(OC)c1OC)-c1ccc(OC)c(=O)cc1[C@@H](NC(C)=O)CC2` [colchicine, reference compound], the cell cycle effect (518T2 cells) is reported as “induced G2/M cell cycle arrest”.
For `COc1cc([C@@H]2c3cc4c(cc3[C@@H](O[C@@H]3O[C@@H]5CO[C@@H](C)O[C@H]5[C@H](O)[C@H]3O)[C@H]3COC(=O)[C@H]23)OCO4)cc(OC)c1O` [etoposide, reference compound], the “cross-resistance of 27-resistant clones, in words” value ([4]; clones A–E) was “not cross-resistant”.
In the case of `CC[C@]1(O)C[C@H]2CN(CCc3c([nH]c4ccccc34)[C@@](C(=O)OC)(c3cc4c(cc3OC)N(C=O)[C@H]3[C@@](O)(C(=O)OC)[C@H](OC(C)=O)[C@]5(CC)C=CCN6CC[C@]43[C@@H]65)C2)C1` [vincristine, reference compound], the “competition with probe 24 for p50, in words” value [7] is reported as “no such probe competition was observed”.
For “(4-Bromo-3-nitrophenyl)(4-(5-chloro-2-methylphenyl)piperazin-1-yl)methanone [Compound 21]”, the EC50 ([3]; 319N1 mSCLC cells, quoted in running text) was 55 nM, the cell cycle effect (518T2 cells) was “induced G2/M cell cycle arrest” and the “effect on growth of brain tubulin, in words” value (bovine brain tubulin; 1 μM) was “dramatically affected the growth”. The “reduction of growth of bovine brain microtubules” value (bovine brain tubulin; 10:1 (tubulin/compound) ratio, compared to control) was “approximately 80%”, the “effect on in vitro microtubule growth rate of β3 tubulin, in words” value ([6]; up to 10 μM) was “failed to impair” and the “compound resistance compared to parental 518T2 cells” value (518T2-Tubb5^T238A cells) was “Compound resistance to analog 21 was confirmed”.
